# Experimental data reported in ChEMBL document CHEMBL3414472, “Synthesis, SAR, and series evolution of novel oxadiazole-containing 5-lipoxygenase activating protein inhibitors: discovery of 2-[4-(3-{(r)-1-[4-(2-amino-pyrimidin-5-yl)-phenyl]-1-cyclopropyl-ethyl}-[1,2,4]oxadiazol-5-yl)-pyrazol-1-yl]-N,N-dimethyl-acetamide (BI 665915)” (J Med Chem, 2015).
# Tests used:
# [1] = biological target: Leukotriene B4 receptor 1 (Homo sapiens) (UniProt Q15722); assay: Inhibition of BLT1 (unknown origin) at 10 uM relative to control
# Leukotriene B4 receptor 1 (Homo sapiens), sequence (Q15722 whole entry): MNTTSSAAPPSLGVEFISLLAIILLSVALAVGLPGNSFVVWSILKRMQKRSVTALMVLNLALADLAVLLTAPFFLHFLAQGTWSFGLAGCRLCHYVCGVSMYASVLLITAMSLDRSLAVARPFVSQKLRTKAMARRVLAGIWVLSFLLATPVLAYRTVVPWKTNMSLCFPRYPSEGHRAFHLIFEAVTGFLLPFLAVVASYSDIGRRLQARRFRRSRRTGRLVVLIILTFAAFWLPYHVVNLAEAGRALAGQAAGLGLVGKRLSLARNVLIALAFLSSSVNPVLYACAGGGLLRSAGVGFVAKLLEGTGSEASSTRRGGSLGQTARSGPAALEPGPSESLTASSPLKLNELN
# [2] = biological target: T1, Leukotriene B4 receptor 2 (Homo sapiens) (UniProt Q9NPC1); assay: Inhibition of BLT2 (unknown origin) at 10 uM relative to control
# T1 sequence (whole entry): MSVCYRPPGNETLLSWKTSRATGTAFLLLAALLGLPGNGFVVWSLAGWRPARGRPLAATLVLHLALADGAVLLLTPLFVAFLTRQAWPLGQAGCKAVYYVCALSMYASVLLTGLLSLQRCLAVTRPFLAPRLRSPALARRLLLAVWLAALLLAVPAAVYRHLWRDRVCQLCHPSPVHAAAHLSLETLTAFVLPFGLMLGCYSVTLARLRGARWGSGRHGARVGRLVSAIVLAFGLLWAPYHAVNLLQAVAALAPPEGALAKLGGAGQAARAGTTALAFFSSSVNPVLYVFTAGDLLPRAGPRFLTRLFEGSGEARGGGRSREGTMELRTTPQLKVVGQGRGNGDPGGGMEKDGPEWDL
# [3] = Clearance in human hepatocytes at 1 uM measured over 6 hrs by LC/MS analysis relative to hepatic blood flow; assay type: ADME, cell-based, Liver, Hepatocyte; conditions: read-out: CLH
# Method in brief: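 Cryopreserved human hepatocytes (1 million cells/mL) incubated with compound (1 µM) at 37 °C; compound remaining measured by LC/MS over duplicate 6-timepoint curves (0 to 6 h). The slope is taken from ln % remaining versus time. Clearance is expressed as percent of hepatic blood flow.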
# Hepatocyte = assay: Unbound clearance in human hepatocytes at 1 uM measured over 6 hrs by LC/MS analysis relative to hepatic blood flow; assay type: ADME, cell-based, Liver
# Method in brief: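 Cryopreserved human hepatocytes (1 million cells/mL) with 1 µM compound at 37 °C for 6 h; compound remaining measured by LC/MS over a duplicate 6-timepoint (0 to 6 h) curve. Clearance derived from the ln(% remaining) vs time slope and corrected by the human plasma unbound fraction; expressed as percent of hepatic blood flow.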
# [4] = Efflux ratio of permeability across human Caco2 cells; assay type: ADME, cell-based; conditions: Caco-2
# Method in brief: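 Caco-2 cells were seeded at 1-2 x 10^5 cells/cm2 on 0.4 µm PET filter inserts and cultured 10 to 25 days. Compound in HTP-4 transport buffer was added to the apical or basolateral donor side for A-B or B-A transport. Donor and receiver samples were taken up to 2 h and measured by LC/MS/MS. Each value is from duplicate 6-timepoint curves (0 to 2 h).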
# Rattus norvegicus = assay: Clearance in rat at 1 mg/kg, iv and 10 mg/kg, po relative to hepatic blood flow; assay type: ADME, organism-based, Liver; conditions: in vivo
# Method in brief: (§1)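 iv 1 mg/kg in 70 % PEG; po 10 mg/kg as suspension in 0.5 % methyl cellulose/0.015 % Tween. Blood sampled at 11 timepoints (0, 5, 15, 30 min, 1, 2, 4, 6, 8, 12, 24 h) per dose; mean of n = 3. Clearance expressed as percent of hepatic blood flow.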
# [5] = Oral bioavailability in rat at 10 mg/kg; assay type: ADME, organism-based; conditions: in vivo; method in brief: as §1
# [6] = Volume of distribution at steady state in dog at 1 mg/kg, iv and 10 mg/kg, po; assay type: ADME, organism-based, Canis lupus familiaris; conditions: in vivo, read-out: Vdss; method in brief: as §1
# [7] = Volume of distribution at steady state in cynomolgus monkey at 1 mg/kg, iv and 10 mg/kg, po; assay type: ADME, organism-based, Macaca fascicularis; conditions: in vivo, read-out: Vdss; method in brief: as §1
# [8] = Plasma concentration in C57BL/6 mouse at 30 mg/kg, po after 2 hrs; assay type: ADME, organism-based; design: dose 30 mg/kg, route oral
# Mus musculus [9] = assay: In vivo inhibition of FLAP in C57BL/6 mouse assessed as LTB4 production in calcimycin-stimulated whole blood at 1 mg/kg, po after 2 hrs by ELISA (reference value: 100 +/- 13.3%); assay type: functional; design: scale not given: the % may be the effect or the level left
# Mus musculus [10] = assay: In vivo inhibition of FLAP in C57BL/6 mouse assessed as LTB4 production in calcimycin-stimulated whole blood at 3 mg/kg, po after 2 hrs by ELISA (reference value: 100 +/- 13.3%); assay type: functional; design: scale not given: the % may be the effect or the level left
# Mus musculus [11] = assay: In vivo inhibition of FLAP in C57BL/6 mouse assessed as LTB4 production in calcimycin-stimulated whole blood at 10 mg/kg, po after 2 hrs by ELISA (reference value: 100 +/- 13.3%); assay type: functional; design: scale not given: the % may be the effect or the level left
# [12] = biological target: T2, Arachidonate 5-lipoxygenase-activating protein (Homo sapiens, UniProt P20292); assay: Displacement of [125I]-L-691831 from human FLAP expressed in insect SF9 cell membranes after 2 hrs by Topcount analysis
# T2 sequence (P20292 whole entry): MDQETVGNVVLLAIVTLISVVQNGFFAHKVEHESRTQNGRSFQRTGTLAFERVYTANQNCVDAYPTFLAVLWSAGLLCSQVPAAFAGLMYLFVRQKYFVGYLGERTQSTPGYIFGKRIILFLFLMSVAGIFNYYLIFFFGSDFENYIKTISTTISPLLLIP
# [13] = biological target: T2, Arachidonate 5-lipoxygenase-activating protein; assay: Inhibition of FLAP in calcimycin-stimulated human whole blood assessed as inhibition of LTB4 synthesis preincubated for 15 mins followed by calcimycin stimulation measured after 30 mins
# Method in brief: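 Heparinized human volunteer blood preincubated with compound 15 min at 37 °C, 5 % CO2; calcimycin 100 µM final, 30 min at 37 °C; spun 2000 rpm 5 min at 4 °C. Supernatant LTB4 measured by HTRF competition (LTB4-XL665 plus anti-LTB4 cryptate, 2 h room temperature). Geometric mean (n ≥ 3) of duplicate 10-point curves.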
# [14] = biological target: T3, Polyunsaturated fatty acid 5-lipoxygenase (Homo sapiens) (UniProt P09917); assay: Inhibition of 5-LO (unknown origin) at 10 uM relative to control
# T3 sequence (whole entry): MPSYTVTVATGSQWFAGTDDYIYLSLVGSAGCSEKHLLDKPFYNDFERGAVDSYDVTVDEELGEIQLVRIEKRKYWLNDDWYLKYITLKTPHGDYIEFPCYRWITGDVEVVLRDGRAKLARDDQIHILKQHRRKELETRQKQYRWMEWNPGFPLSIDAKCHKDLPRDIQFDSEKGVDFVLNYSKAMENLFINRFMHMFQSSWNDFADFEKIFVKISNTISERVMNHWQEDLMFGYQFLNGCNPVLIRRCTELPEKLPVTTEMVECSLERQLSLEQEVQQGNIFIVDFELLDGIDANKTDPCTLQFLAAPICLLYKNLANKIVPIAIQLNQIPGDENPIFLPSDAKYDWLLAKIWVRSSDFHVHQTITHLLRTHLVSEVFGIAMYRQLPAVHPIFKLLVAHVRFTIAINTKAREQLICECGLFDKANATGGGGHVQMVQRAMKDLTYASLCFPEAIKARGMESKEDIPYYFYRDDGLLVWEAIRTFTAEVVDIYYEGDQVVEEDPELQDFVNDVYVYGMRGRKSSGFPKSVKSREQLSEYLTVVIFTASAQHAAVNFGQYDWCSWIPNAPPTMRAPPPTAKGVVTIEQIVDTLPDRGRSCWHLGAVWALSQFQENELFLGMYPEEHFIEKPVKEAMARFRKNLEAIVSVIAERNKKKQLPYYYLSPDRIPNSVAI
# [15] = biological target: Prostaglandin G/H synthase 1 (Homo sapiens) (UniProt P23219); assay: Inhibition of cyclooxygenase-1 (unknown origin) at 10 uM relative to control
# Prostaglandin G/H synthase 1 (Homo sapiens), sequence (P23219 whole entry): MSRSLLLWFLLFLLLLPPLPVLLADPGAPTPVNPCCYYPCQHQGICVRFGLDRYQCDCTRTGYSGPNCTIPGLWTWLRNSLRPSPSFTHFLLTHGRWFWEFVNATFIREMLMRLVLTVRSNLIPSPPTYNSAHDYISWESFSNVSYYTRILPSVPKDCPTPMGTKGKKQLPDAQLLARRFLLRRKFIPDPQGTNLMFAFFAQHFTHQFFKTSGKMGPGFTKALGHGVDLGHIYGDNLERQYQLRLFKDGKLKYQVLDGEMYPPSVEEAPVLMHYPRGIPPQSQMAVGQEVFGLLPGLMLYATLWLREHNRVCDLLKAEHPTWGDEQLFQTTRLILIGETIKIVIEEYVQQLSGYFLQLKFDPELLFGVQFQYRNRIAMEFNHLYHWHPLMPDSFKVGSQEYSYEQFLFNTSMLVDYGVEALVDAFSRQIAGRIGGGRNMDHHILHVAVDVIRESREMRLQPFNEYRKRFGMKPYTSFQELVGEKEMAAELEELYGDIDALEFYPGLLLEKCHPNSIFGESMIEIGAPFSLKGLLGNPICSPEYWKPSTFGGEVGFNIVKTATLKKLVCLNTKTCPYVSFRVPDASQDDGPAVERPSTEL
structure (smiles),measurement,setting,value
CN(C)C(=O)Cn1cc(-c2nc([C@@](C)(c3ccc(-c4cnc(N)nc4)cc3)C3CC3)no2)cn1 [BI 665915],inhibition,[1],< 50%
same,inhibition,[2],< 50%
same,"hepatic extraction ratio at 6 h, 1 µM",[3],0.41
same,CL free,Hepatocyte,8.7%
same,efflux ratio,[4],1.9
same,CL,Rattus norvegicus,7%
same,bioavailability,[5],63%
same,Vd,[6],1.2 L/kg
same,Vd,[7],0.5 L/kg
same,concentration at 2 h,[8],20.7 µM
same,Activity,Mus musculus [9],110.6%
same,Activity,Mus musculus [10],91%
same,Activity,Mus musculus [11],35.2%
same,IC50,[12],1.7 nM
same,IC50,[13],45 nM
same,inhibition,[14],< 50%
same,inhibition,[15],< 50%
